In ChEMBL document CHEMBL3576822 (J Med Chem, 2015):
pEC50, pIC50: −log10 of the molar value. The source made the active and inactive calls. No cut-off for these calls is given here.

Experiments:
[1] = target: T1, Growth hormone secretagogue receptor type 1 (Homo sapiens, UniProt Q92847); assay: Inverse agonist activity at human GHSR1a receptor expressed in COS-7 cells assessed as inositol phosphate accumulation after 2 hrs by anion exchange chromatography; type: functional, cell-based
[2] = target: T1, Growth hormone secretagogue receptor type 1; assay: Inverse agonist activity at human GHSR1a receptor expressed in COS-7 cells assessed as inositol phosphate accumulation after 2 hrs by anion exchange chromatography relative to control; type: functional, cell-based
[3] = target: T2, Neuropeptide Y receptor type 2 (Homo sapiens, UniProt P49146); assay: Agonist activity at human neuropeptide Y Y2 receptor expressed in COS-7 cells cotransfected with chimeric Gi/q protein assessed as inositol phosphate accumulation after 2 hrs by anion exchange chromatography; type: functional, cell-based
T2 sequence (P49146 whole entry): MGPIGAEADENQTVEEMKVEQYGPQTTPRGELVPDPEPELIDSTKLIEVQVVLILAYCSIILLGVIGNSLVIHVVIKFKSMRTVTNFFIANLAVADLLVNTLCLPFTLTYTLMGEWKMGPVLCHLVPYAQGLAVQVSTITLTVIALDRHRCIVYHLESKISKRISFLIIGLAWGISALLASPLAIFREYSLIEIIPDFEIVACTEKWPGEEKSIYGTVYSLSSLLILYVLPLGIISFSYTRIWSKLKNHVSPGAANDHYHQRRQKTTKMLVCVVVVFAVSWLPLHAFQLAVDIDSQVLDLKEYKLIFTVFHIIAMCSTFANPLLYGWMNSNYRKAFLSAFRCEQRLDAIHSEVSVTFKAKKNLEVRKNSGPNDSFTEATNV
Method in brief: (§1)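 Inositol phosphate turnover in COS-7 cells stably co-expressing human Y2 receptor and chimeric Gi/q protein; concentration-response curves, responses as % of maximum Y2 activity; SEM over two biological replicates.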

[4] = target: T3, Neuropeptide Y receptor type 2 (Homo sapiens) (UniProt P49146); assay: Agonist activity at human neuropeptide Y Y2 receptor expressed in COS-7 cells cotransfected with chimeric Gi/q protein assessed as inositol phosphate accumulation after 2 hrs by anion exchange chromatography relative to control; type: functional, cell-based; method in brief: as §1
T3 sequence (whole entry): T2 sequence (P49146 whole entry)

[5] = target: T1, Growth hormone secretagogue receptor type 1; assay: Displacement of [125I]ghrelin from human eYFP-fused ghrelin receptor expressed in COS7 cells after 75 mins by competitive receptor binding assay; type: cell-based, COS-7
[6] = target: T2, Neuropeptide Y receptor type 2; assay: Displacement of [125I]PYY from human neuropeptide Y Y2 receptor expressed in HEK293 cells cotransfected with eYFP fusion protein after 2 hrs by competitive receptor binding assay; type: cell-based
Method in brief: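 Competitive binding against 125I-PYY in HEK-293 cells stably expressing human Y2 receptor; concentration-response curves.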

[7] = target: T4, Neuropeptide Y receptor type 1 (Homo sapiens) (UniProt P25929); assay: Agonist activity at human neuropeptide Y Y1 receptor expressed in COS-7 cells cotransfected with chimeric Gi/q protein assessed as inositol phosphate accumulation at 1 uM after 2 hrs by anion exchange chromatography; type: functional, cell-based
T4 sequence (whole entry): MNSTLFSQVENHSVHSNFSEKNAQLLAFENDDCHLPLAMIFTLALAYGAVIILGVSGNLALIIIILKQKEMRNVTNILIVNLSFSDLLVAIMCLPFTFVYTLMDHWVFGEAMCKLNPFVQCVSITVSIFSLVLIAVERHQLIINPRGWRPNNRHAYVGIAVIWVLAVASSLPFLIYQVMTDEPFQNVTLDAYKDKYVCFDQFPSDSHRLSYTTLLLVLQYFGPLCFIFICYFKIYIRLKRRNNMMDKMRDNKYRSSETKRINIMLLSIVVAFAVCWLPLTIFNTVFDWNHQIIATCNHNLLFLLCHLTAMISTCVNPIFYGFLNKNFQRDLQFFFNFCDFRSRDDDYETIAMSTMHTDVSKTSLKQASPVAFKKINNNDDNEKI
Method in brief: (§2)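 COS-7 cells stably co-expressing the corresponding human Y receptor plus a chimeric Gi/q protein; single high concentration tested in inositol phosphate accumulation; response as % of NPY response at each receptor; SEM over two biological replicates.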

[8] = target: Neuropeptide Y receptor type 4 (Homo sapiens) (UniProt P50391); assay: Agonist activity at human neuropeptide Y Y4 receptor expressed in COS-7 cells cotransfected with chimeric Gi/q protein assessed as inositol phosphate accumulation at 1 uM after 2 hrs by anion exchange chromatography; type: functional, cell-based; method in brief: as §2
[9] = target: T5, Neuropeptide Y receptor type 5 (Homo sapiens) (UniProt Q15761); assay: Agonist activity at human neuropeptide Y Y5 receptor expressed in COS-7 cells cotransfected with chimeric Gi/q protein assessed as inositol phosphate accumulation at 1 uM after 2 hrs by anion exchange chromatography; type: functional, cell-based; method in brief: as §2
T5 sequence (whole entry): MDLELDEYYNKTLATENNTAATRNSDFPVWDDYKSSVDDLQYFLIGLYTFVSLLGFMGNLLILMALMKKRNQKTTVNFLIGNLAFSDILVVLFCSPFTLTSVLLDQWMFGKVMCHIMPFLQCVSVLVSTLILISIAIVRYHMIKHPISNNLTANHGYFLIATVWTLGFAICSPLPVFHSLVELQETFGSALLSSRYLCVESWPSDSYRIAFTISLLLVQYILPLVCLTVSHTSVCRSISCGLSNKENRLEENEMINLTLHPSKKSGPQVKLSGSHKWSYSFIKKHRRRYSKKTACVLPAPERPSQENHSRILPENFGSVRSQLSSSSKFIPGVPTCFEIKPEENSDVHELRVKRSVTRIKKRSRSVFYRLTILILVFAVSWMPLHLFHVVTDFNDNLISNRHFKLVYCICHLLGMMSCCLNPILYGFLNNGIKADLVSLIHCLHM

Mus musculus [10] = assay: Effect on food intake in diet-induced obese C57BL/6JRj mouse at 500 nM/kg, sc; type: functional, organism-based
Method in brief: (§3)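 Freely fed diet-induced obese mice, saline control group; single acute dose, SC at 500 nM/kg or IP at 50, 100 or 250 nM/kg; cumulative food intake and body weight recorded.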

Mus musculus [11] = assay: Effect on body weight in diet-induced obese C57BL/6JRj mouse at 500 nM/kg, sc; type: functional, organism-based; method in brief: as §3
Mus musculus [12] = assay: Effect on food intake in diet-induced obese C57BL/6JRj mouse at 50 to 250 nM/kg, ip; type: functional, organism-based; method in brief: as §3
Mus musculus [13] = assay: Effect on body weight in diet-induced obese C57BL/6JRj mouse at 50 to 250 nM/kg, ip; type: functional, organism-based; method in brief: as §3
Mus musculus [14] = assay: Effect on food intake in diet-induced obese C57BL/6JRj mouse at 100 nM/kg, ip administered daily for 10 days; type: functional, organism-based
Method in brief: (§4)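 Freely fed diet-induced obese mice randomized to groups, saline as control; daily IP injection at 100 nM/kg for 10 days; cumulative food intake and body weight tracked in parallel; drug-by-time interaction analysed by repeated-measures ANOVA.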

Mus musculus [15] = assay: Effect on body weight in diet-induced obese C57BL/6JRj mouse at 100 nM/kg, ip administered daily for 10 days; type: functional, organism-based; method in brief: as §4
Mus musculus [16] = assay: Decrease in food intake in diet-induced obese C57BL/6JRj mouse at 0.25 nM/h, sc administered via osmotic minipumps daily for 14 days; type: functional, organism-based
Mus musculus [17] = assay: Effect on body weight in diet-induced obese C57BL/6JRj mouse at 0.25 nM/h, sc administered via osmotic minipumps daily for 14 days; type: functional, organism-based

T1 sequence (Q92847 whole entry): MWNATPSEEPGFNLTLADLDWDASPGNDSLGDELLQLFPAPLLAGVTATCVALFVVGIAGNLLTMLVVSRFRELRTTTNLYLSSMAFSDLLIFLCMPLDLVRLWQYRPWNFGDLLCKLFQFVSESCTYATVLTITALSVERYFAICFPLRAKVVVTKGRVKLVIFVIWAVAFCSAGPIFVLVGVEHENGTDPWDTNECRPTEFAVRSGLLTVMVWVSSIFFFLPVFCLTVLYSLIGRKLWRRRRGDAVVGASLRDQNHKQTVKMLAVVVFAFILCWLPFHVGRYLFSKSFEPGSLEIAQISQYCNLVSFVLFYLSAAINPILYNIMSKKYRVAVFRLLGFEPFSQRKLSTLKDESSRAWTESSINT
Neuropeptide Y receptor type 4 (Homo sapiens), sequence (P50391 whole entry): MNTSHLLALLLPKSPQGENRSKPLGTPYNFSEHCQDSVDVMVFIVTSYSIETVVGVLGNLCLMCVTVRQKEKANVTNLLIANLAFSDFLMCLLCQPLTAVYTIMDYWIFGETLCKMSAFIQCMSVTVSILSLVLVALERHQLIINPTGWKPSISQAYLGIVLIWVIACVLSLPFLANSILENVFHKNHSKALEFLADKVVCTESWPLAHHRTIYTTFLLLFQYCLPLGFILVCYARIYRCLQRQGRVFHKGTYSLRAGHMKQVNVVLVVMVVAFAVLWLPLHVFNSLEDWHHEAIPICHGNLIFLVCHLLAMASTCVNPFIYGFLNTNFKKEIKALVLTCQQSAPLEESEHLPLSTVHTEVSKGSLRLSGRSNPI

## CC(=O)NC(CNC(=O)CCC(=O)N[C@@H](CCCCN)C(=O)N[C@H](Cc1cccc2ccccc12)C(=O)N[C@@H](Cc1ccccc1)C(=O)N[C@H](Cc1c[nH]c2ccccc12)C(=O)N[C@@H](CC(C)C)C(=O)N[C@@H](CC(C)C)C(N)=O)C(=O)N[C@@H](CC(C)C)C(=O)N[C@@H](CCCNC(=N)N)C(=O)N[C@@H](Cc1cnc[nH]1)C(=O)N[C@@H](Cc1ccc(O)cc1)C(=O)N[C@@H](CC(C)C)C(=O)N[C@@H](CC(N)=O)C(=O)N[C@@H](CC(C)C)C(=O)N[C@@H](CC(C)C)C(=O)N[C@H](C(=O)N[C@@H](CCCNC(=N)N)C(=O)N[C@@H](CCC(N)=O)C(=O)N[C@@H](CCCNC(=N)N)C(=O)N[C@@H](Cc1ccc(O)cc1)C(N)=O)[C@@H](C)O (some centres not stated)
[1]
  pEC50: 7.38
[2]
  Efficacy: 82%
[3]
  pEC50: 8.49
[4]
  Efficacy: 84%
[5]
  pIC50: 7.01
[6]
  pIC50: 7.21
[7]
  Efficacy: < 25%
[8]
  Efficacy: < 25%
[9]
  Efficacy: 33%
Mus musculus [10]
  Activity: inactive
Mus musculus [11]
  Activity: inactive
Mus musculus [12]
  Activity: inactive
Mus musculus [13]
  Activity: inactive
Mus musculus [14]
  Activity: inactive
Mus musculus [15]
  Activity: inactive
Mus musculus [16]
  inhibition: Active
Mus musculus [17]
  Activity: inactive
